Kir21 block – inhibitors of mouse Kir2.1 inward-rectifier potassium channel. HEK293-Kir2.1, FluxOR thallium flux fluorescence; active compounds read low. B-score at 10 µM. 310,000 tested, 0.85% active;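 active means fluorescence ratio B-score at or below minus 3 SD of library scores, with starting-brightness B-score within 2 SD, cut at about -4.2 in these data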;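 further: channel flux triggered by added potassium and thallium sulfate stimulus; B-score of peak minus minimum fluorescence over baseline after thallium stimulus; more negative B-score means stronger Kir2.1 block with less thallium influx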
KCNK9 inh – blocks the human KCNK9 two-pore domain potassium channel; Q9NPC2; HEK293 KCNK9, FluxOR thallium flux fluorescence; active compounds read low; B-score at 10 µM; 310,000 tested, 1.2% active;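 active means ratio B-score over 3 SD below the library mean, with starting fluorescence within 5 SD of its mean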;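 further: negative B-score means less thallium flux so channel inhibition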
Target sequence (Q9NPC2 whole entry, looked up, the tested form may be a part): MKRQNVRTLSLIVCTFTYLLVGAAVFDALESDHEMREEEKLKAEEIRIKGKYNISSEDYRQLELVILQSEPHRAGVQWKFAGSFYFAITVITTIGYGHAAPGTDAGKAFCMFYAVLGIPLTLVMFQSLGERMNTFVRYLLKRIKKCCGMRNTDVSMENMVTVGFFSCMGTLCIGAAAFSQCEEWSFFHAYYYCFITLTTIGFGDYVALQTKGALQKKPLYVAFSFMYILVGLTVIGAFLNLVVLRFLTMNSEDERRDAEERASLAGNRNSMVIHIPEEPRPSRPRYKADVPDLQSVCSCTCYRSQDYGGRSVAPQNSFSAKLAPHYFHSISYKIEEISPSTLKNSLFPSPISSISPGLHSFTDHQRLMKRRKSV
KCNQ1 inh – human KCNQ1 channel inhibition | P51787 | CHO-K1 KCNQ1, FluxOR thallium flux fluorescence; active compounds read high | B-score at 10 µM | 310,000 tested, 1.3% active | AID 2642;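 active means compounds whose thallium flux B-score, printed positive for inhibition, exceeds three library SD while starting fluorescence stays within three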;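 further: channel opened by potassium depolarization with thallium stimulus after 20 min compound exposure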
KCNQ1 pot – human KCNQ1 channel potentiation or activation; P51787; CHO-K1 KCNQ1, thallium flux FluxOR fluorescence; active compounds read high; B-score at 10 µM; 310,000 tested, 0.35% active; AID 2648;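 active means fluorescence ratio B-score, a plate-corrected score, at least three library SD, with initial intensity B-score within 5 SD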
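assay system = KCNQ1-transfected CHO-K1 cells | medium = assay buffer with matched DMSO | probe or stimulus = depolarizing K+/Tl+ stimulus, K2SO4 and Tl2SO4 each 12.5 mM in 5x stock | dosing = single dose | incubation = dye 90 min, compound 20 min, room temperature | detection = kinetic FluxOR fluorescence, 10 s baseline plus 110 s post-stimulus | evaluation = ratio B score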
KCNK3 block – human KCNK3 channel inhibition, primary screen | 340,000 tested, 0.84% active | AID 602410 | B-score at 10 µM | O14649 | CHO-KCNK3 thallium flux, FluxOR fluorescence; active compounds read low;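 active means B-score under library mean minus 4 SD, starting fluorescence ratio at most library mean plus 5 SD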;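 further: more negative B-score means stronger inhibition of thallium flux through KCNK3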
hERG rescue – shields human hERG channel from block by proarrhythmic agents. Q12809. CHO-hERG, FluxOR thallium flux, dofetilide IC70 present. activation (rescue from dofetilide block), less the hit threshold, % at 10 µM. 310,000 tested, 0.51% active. AID 1511;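 active means activation above the mean of controls blocked by dofetilide plus 5 SD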;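 further: thallium influx through hERG after potassium depolarization seen as dye fluorescence rise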
Active calls of the source: *; i = inactive; x = no result shown. Rows were chosen to be rich in hits. Some 3.7% of all compounds tested hit in one or more screens of this group.

SMILES | Kir21 block | KCNK9 inh | KCNQ1 inh | KCNQ1 pot | KCNK3 block | hERG rescue
CCOC(=O)c1[nH]c(C)c(C(=O)NCc2cccnc2)c1C | -0.43 | i | i | i | i | -7
N#CC1(C(N)=O)OC12CCS(=O)(=O)c1ccccc12 (centres undefined) | x | x | x | x | i | x
C[C@@H](CC#N)CN1CC[C@H](C(C)(C)C)CCC1=O | -1.2 | i | i | i | i | 5.0*
COc1ccc(CCN2CCC(Nc3nc4ccccc4n3Cc3ccc(F)cc3)CC2)cc1 | -6.8* | i | i | i | i | x
CCOc1cc(CNCCO)cc(Br)c1OCc1ccc(Cl)cc1Cl | -13* | -7.8* | i | i | i | -17
Cc1ccc(C)c(/C=C/C(=O)c2ccccc(=O)c2O)c1 | -2.7 | i | i | 27* | i | 18*
O=C(COC(=O)c1cccnc1Cl)Nc1ccc2c(c1)OCCO2 | 1.6 | i | i | i | i | 37*
COc1cccc(C(C)NC(=O)Nc2cccc(C(F)(F)F)c2)c1 (centres undefined) | -0.05 | -6.8* | i | i | i | -7
COc1cccc(C2CC(c3ccc(C)cc3)=NN2C(=O)c2ccccc2F)c1OC (centres undefined) | 1.6 | i | i | i | i | -2
Cc1ccc(C(=O)Nc2nc(=O)n(C(=O)C3CC3)s2)cc1 | -0.41 | i | i | i | i | 5.0*
CCOC(=O)C1=C(C)NC(SCC(=O)Nc2nc(C)cs2)=C(C#N)C1c1cccs1 (centres undefined) | -0.1 | i | i | i | x | -10
Brc1ccc(OCc2ccccc2)c(CNCc2ccncc2)c1 | -5.3* | i | i | i | i | -31
CC1(C)NC(=O)N(CCOCCOc2ccccc2-c2ccccc2)C1=O | -5.4* | i | i | i | i | -10
CC(=O)c1c(C)[nH]c(C(=O)Nc2cccc(C(F)(F)F)c2)c1C | 2.1 | i | i | 7* | i | -9
Cc1ccccc1N1CCN(Cc2c[nH]c3ccccc23)CC1 | -5.5* | i | 6* | i | i | -15
CC(C)=CCC/C(C)=C/CC/C(C)=C/COc1ccc2ccc(=O)oc2c1 | x | x | x | x | i | x
COc1ccc(Cl)cc1NCCC(O)c1ccc(F)cc1 (centres undefined) | -4.8* | i | i | i | i | -9
COc1cccc2cc(-c3cn4ccc(C)cc4n3)c(=O)oc12 | -0.11 | i | i | i | i | -13
CCOC(=O)c1cccc(C(=O)Nc2nc3ccc(OC)cc3s2)n1 | 0.2 | i | i | 9* | i | 1
CCN(CC(=O)Nc1cc(S(=O)(=O)N2CCCCC2)ccc1C)Cc1ccccc1 | -0.94 | i | i | i | i | -7
COC(=O)C1=C(C)N=C2SC(C)C(=O)N2C1/C=C/c1ccccc1OC (centres undefined) | 0.33 | i | i | i | i | -7
CCN(CC)C(=O)Cn1cc(C(=O)C2CC2)c2ccccc21 | -0.6 | i | i | i | i | 3
CCCCc1c(C)[nH]c(C(=O)OCC)c1C | 0.01 | i | i | i | i | 5.3*
Cc1ccc(C(C)C)cc1S(=O)(=O)NCc1ccccn1 | -5.8* | i | i | i | i | -2
C/C=C1\NC(=O)[C@H](CC(N)=O)N(C)C(=O)C([C@@H](C)O)NC(=O)C(CCCc2ccc(OC)cc2)NC(=O)[C@H](C(C)C)NC(=O)/C(=C\C)NC(=O)[C@H](O)[C@@H](C[C@@H](O)CCCCCCC)NC(=O)[C@H](C)NC(=O)CN(C)C(=O)[C@H](CCC(N)=O)NC1=O (some centres undefined) | x | x | x | x | i | x
SMILES | Kir21 block | KCNK9 inh | KCNQ1 inh | KCNQ1 pot | KCNK3 block | hERG rescue
COC(=O)C(O)(NC(=O)c1ccncc1)C(F)(F)F (centres undefined) | 0.45 | i | i | i | i | -13
Cc1cccc(N2CCN(C(=O)c3ccc(N4CCCC4=O)cc3)CC2C)c1 (centres undefined) | 2.3 | i | i | i | i | -4
CC(C)OC(=O)/C(=C\c1cccnc1)NC(=O)c1ccccc1 | -0.15 | i | i | i | i | -5
Cc1n[nH]c(C)c1Sc1ccccc1N | -0.51 | i | i | i | i | 2
CCOC(=O)c1c(-c2ccccc2)csc1NC(=O)c1nn(CC)cc1Br | 1.6 | i | i | i | i | -10
COc1ccc(C(=O)C(CCCCC(CN(C)C)C(=O)c2ccc(OC)cc2)CN(C)C)cc1 (centres undefined) | -2.8 | i | i | i | i | -11
Cn1c(SCc2nc(-c3ccc(Cl)cc3)no2)nnc1-c1ccccc1 | 0.15 | i | i | i | i | -10
Cn1c(SCC(=O)N2c3ccccc3Sc3ccc(Cl)cc32)nnc1-c1ccco1 | x | x | x | x | i | x
Cc1cc(Cl)c(S(=O)(=O)N2CCN(c3ccc(F)cc3)CC2)cc1OCC(N)=O | -0.07 | i | i | i | i | 6.0*
COc1ccc(/C=C/c2ccc3c(Br)ccc(O)c3n2)cc1 | -0.05 | i | i | i | i | -8
CSc1ncc(C(=O)Nc2ccccc2C)c(C)n1 | 1.1 | i | i | i | i | -4
COCc1ccc(C(=O)N2CCCC(CNC(=O)c3ccc(F)cc3)C2)o1 (centres undefined) | 0.46 | i | i | i | i | -9
CCCCn1c(N)c(N(CC)C(=O)C2CCC2)c(=O)[nH]c1=O | x | x | x | x | i | x
Cn1c2ccccc2c2cc(/C=C(\NC(=O)c3ccccc3)C(=O)O)ccc21 | 2 | i | i | i | i | -4
CCOC(=O)/C(=C\c1cccnc1)C(=O)c1cc(C(C)=O)c(Nc2ccccc2)s1 | -3.7 | i | i | 36* | i | -9
CCOc1ccc2nc(/N=C/c3nc(-c4ccc(Br)cc4)oc3O)sc2c1 | 0.9 | i | i | 25* | i | 6.7*
COc1ccc2c(c1)O[C@@H](c1cccc(C(F)(F)F)c1)[C@H](OC(=O)NCCc1ccc(OC)c(OC)c1)C2=O | 0.24 | i | i | 8* | x | 8.4*
Cc1[nH][nH]c(=O)c1C(c1ccc(-c2ccc(F)cc2)o1)c1c(C)[nH][nH]c1=O | -5.3* | i | i | 9* | i | -15
CCSc1nc(C2CC2)cc(-c2cccs2)c1C#N | -0.29 | -6.8* | i | i | i | -7
Cc1ccc(C(C)C)c(OCC(=O)OCC(=O)NC2CC2)c1 | x | x | x | x | i | x

Screens (PubChem)
